A short description of test [1]: Cytotoxicity against human HeLa cells assessed as reduction in cell viability after 24 hrs by MTT assay. Type of test: functional. As to conditions: read-out: LD50 (the source's name). The method, boiled down: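 HeLa human cervical cancer cultured cells. Potency is expressed as median lethal dose (LD50). Values are mean ± SD of five independent experiments.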
Test [2] in a line: Inhibition of calf thymus DNA polymerase alpha assessed as reduction in [3H]dTTP incorporation using poly(dA)/oligo(dT)18 as template/primer preincubated for 10 mins followed by template/primer addition measured after 60 mins. Also noted: species or system Bos taurus. The method, boiled down:
(§1)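 IC50 values are given as mean ± SD from three independent experiments.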

The target in the next test is T1, DNA polymerase lambda (Homo sapiens, UniProt Q9UGP5).
T1 sequence (Q9UGP5 whole entry): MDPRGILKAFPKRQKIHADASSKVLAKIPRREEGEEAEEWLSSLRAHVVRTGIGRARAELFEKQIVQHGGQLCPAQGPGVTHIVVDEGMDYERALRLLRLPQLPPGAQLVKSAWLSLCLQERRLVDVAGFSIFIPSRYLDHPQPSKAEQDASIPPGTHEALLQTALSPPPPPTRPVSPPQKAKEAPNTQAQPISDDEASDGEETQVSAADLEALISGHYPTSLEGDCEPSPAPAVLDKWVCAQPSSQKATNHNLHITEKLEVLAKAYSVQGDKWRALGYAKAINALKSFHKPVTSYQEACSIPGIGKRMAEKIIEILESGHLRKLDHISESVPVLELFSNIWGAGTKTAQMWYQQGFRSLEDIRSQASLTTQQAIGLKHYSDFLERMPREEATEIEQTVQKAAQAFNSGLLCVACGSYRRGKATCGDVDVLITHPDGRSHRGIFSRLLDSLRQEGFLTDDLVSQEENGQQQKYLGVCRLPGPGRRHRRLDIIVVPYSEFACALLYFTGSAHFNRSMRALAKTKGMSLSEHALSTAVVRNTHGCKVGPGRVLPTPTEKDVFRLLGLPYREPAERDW
Kind of test: Inhibition of recombinant human His-tagged DNA polymerase lambda assessed as reduction in [3H]dTTP incorporation using poly(dA)/oligo(dT)18 as template/primer preincubated for 10 mins followed by template/primer addition measured after 60 mins. Summed up: as §1

SMILES strings stand for the structures.

What is called IC50 is the concentration that inhibits the measured activity by half. As to `C=C(C)[C@H](O)CC/C(C)=C/C[C@@H]1C[C@]2(CC=C(C)C)C(=O)[C@@](CC=C(C)C)(C(=O)C(C(=O)c3ccc(O)c(O)c3)=C2O)[C@@]1(C)CCC=C(C)C`, the CC50 in test [1] is 9.8 µM. The IC50 amounted to 6.3 µM in test [2] and 5 µM at DNA polymerase lambda.

In the case of `CC(C)=CCC[C@@]1(C)[C@H](CC=C(C)C)C[C@]2(CC=C(C)C)C(=O)[C@@]1(CC=C(C)C)C(=O)C(C(=O)c1ccc(O)c(O)c1)=C2O` [GUTTIFERONE K], at DNA polymerase lambda, the IC50 was found to be 5.4 µM.

As to `C=C(C)C(O)C[C@@H]1C[C@]2(CC=C(C)C)C(=O)[C@@](CC=C(C)C)(C(=O)C(C(=O)c3ccc(O)c(O)c3)=C2O)[C@@]1(C)CCC=C(C)C` (some centres undefined), the CC50 in test [1] came to 66.5 µM. Besides, the IC50 in test [2] is 8.6 µM; on DNA polymerase lambda, 8.8 µM.

For the molecule `CC(C)=CCC/C(C)=C/CC1(CC=C(C)C)C(O)=C(C(=O)c2ccc(O)c(O)c2)C(=O)C2=C1OC(C)(C)C=C2` (centres undefined), the CC50 in test [1] came to 50.8 µM. The IC50 in test [2] is 7.9 µM; on DNA polymerase lambda, 6.2 µM.

Consider `C=C(C)[C@@H](O)CC/C(C)=C/C[C@@H]1C[C@]2(CC=C(C)C)C(=O)[C@@](CC=C(C)C)(C(=O)C(C(=O)c3ccc(O)c(O)c3)=C2O)[C@@]1(C)CCC=C(C)C`, for which the CC50 in test [1] stood at 9.9 µM. Further, the IC50 amounted to 6.4 µM in test [2] and 5.8 µM at DNA polymerase lambda.

`C[C@@]1(CO)[C@H](O)CC[C@@]2(C)[C@H]1CC[C@H]1C[C@@H]3C[C@@]12CC[C@]3(O)CO` [APHIDICOLIN]: in test [1], the CC50 was found to be 22 µM. The IC50 was 19.6 µM in test [2] and above 200 µM at DNA polymerase lambda.

For the molecule `CC(C)=CCC[C@@]1(C)[C@H](C/C=C(\C)C/C=C/C(C)(C)O)C[C@]2(CC=C(C)C)C(=O)[C@@]1(CC=C(C)C)C(=O)C(C(=O)c1ccc(O)c(O)c1)=C2O`, the CC50 in test [1] was determined as 73.4 µM. In addition, the IC50 in test [2] was 8.8 µM; at DNA polymerase lambda, 5.6 µM.

On to `CC(C)=CC[C@@H]1C[C@]2(CC=C(C)C)C(=O)[C@@]3(CC=C(C)C)C(O[C@@H](C(C)(C)O)CC[C@@]13C)C(C(=O)c1ccc(O)c(O)c1)=C2O` (some centres undefined), for which the CC50 in test [1] turned out to be 6.5 µM. Also, the IC50 in test [2] is 5.6 µM; on DNA polymerase lambda, 7.4 µM.

`CC(C)=CCC/C(C)=C/C[C@@H]1C[C@]2(CC=C(C)C)C(=O)[C@@](CC=C(C)C)(C(=O)C(C(=O)c3ccc(O)c(O)c3)=C2O)[C@@]1(C)CCC=C(C)C` [OBLONGIFOLIN C]: the CC50 in test [1] amounted to 7.3 µM. Moreover, the IC50 in test [2] was 5.7 µM; at DNA polymerase lambda, 5.2 µM.

Take `Cc1cn([C@H]2CC[C@@H](COP(=O)(O)OP(=O)(O)OP(=O)(O)O)O2)c(=O)[nH]c1=O`: the CC50 in test [1] is above 200 µM. The IC50 in test [2] was above 200 µM; at DNA polymerase lambda, 28.7 µM.

As to `CC(C)=CCC[C@@]1(C)[C@H](CC=C(C)C)C[C@]2(CC=C(C)C)C(=O)[C@@]1(CC=C(C)C)C(=O)C(C(=O)c1cccc(O)c1)=C2O`, the CC50 in test [1] worked out at 10.2 µM. Further, the results for the IC50 (in test [2]; on DNA polymerase lambda) were 6.5 µM and 5.7 µM, respectively.

Turning to `CC(C)=CCC/C(C)=C/C[C@@H]1C[C@]2(CC=C(C)C)C(=O)[C@@]3(CC=C(C)C)C(O[C@@H](C(C)(C)O)CC[C@@]13C)C(C(=O)c1ccc(O)c(O)c1)=C2O` (some centres undefined), in test [1], the CC50 worked out at 5.9 µM. The IC50 was 5.4 µM in test [2] and 6.9 µM on DNA polymerase lambda.

(Values after ChEMBL document CHEMBL3861979, “Polyprenylated Benzoylphloroglucinols with DNA Polymerase Inhibitory Activity from the Fruits of Garcinia schomburgkiana” (J Nat Prod, 2016).)
